According to publication PMC9089800 (RSC Advances, 2018):

How the values were obtained:
MCF7 = assay: MTT growth inhibition / cytotoxicity assay, MCF7; type: cell-based, human; settings: Homo sapiens, MCF7, 48 h, read-out: IC50 in μM MCF7, MTT, 48 h, 0–100 μM
MCF7 cells [1] = assay: DNA fragmentation assay; type: cell-based, human; settings: MCF7, 24 h; 30 μM of 9, 20 μM of 10
MCF10A = assay: cells; type: cell-based; settings: 48 h
MCF7 cells [2] = assay: Immunostaining; type: cell-based, human; settings: IC50 concentration, 12 hours
Procedure, shortened: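 Cells grown overnight as a monolayer on coverslips, then exposed to test compound for 12 h. Fixed in 3.7% formaldehyde for 20 min at room temperature in the dark. Permeabilised with 0.5% Tween-20 for 30 min, then blocked with 3% BSA. Stained 1 h with anti-α-tubulin, then 1 h with Alexa Fluor 594 secondary. DNA counterstained with Hoechst; mounted in DABCO/glycerol.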

caspase 9 = assay: Western blot for apoptotic pathway; type: cell-based, human; settings: MCF7, 24 h; 30 μM of 9, 20 μM of 10
Procedure, shortened: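 MCF7 cells exposed 24 h to DMSO vehicle or test compound. Lysed 20 min on ice in Tris pH 7.4/EDTA/NaCl/NaF/orthovanadate/0.5% Triton X-100, then cleared at 16000 × g at 4 °C. Protein quantified by Bradford; samples boiled in Laemmli buffer. SDS-PAGE, PVDF transfer, 3% milk/TBST block. Anti-caspase 9 overnight at 4 °C; HRP secondary; chemiluminescent detection.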

MCF7 cells [3] = assay: Cell cycle analysis by FACS; type: cell-based, human; settings: MCF7, 24 h; 30 μM of 9, 20 μM of 10
Procedure, shortened: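 Cells seeded a day before; treated 24 h with test compound or DMSO vehicle (final DMSO <0.02%). Cells trypsinised, pelleted at 4 °C, fixed overnight at 4 °C in chilled 95% ethanol, and PBS-washed. Stained with propidium iodide plus RNase in PBS/2 mM MgCl2 for 20 min at 37 °C, then acquired by flow cytometry. Three repeats; mean sub-G1 population plotted.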

C=C1[C@@H]2[C@H]3OC(=O)[C@@H](CN[C@@H](C)c4ccccc4)[C@@H]3CCC(=C)[C@@H]2C[C@@H]1O [Compound 4, (3R,3aS,6aR,8S,9aR,9bS)-8-Hydroxy-6,9-dimethylene-3-((((S)-1-phenylethyl)amino)methyl)decahydroazuleno[4,5-b]furan-2(3H)-one]
IC50 (MCF7): > 100 µM

C=C1[C@@H]2[C@H]3OC(=O)[C@@H](CN[C@H](C)c4ccccc4)[C@@H]3CCC(=C)[C@@H]2C[C@@H]1O [Compound 6, (3R,3aS,6aR,8S,9aR,9bS)-8-Hydroxy-6,9-dimethylene-3-((((R)-1-phenylethyl)amino)methyl)decahydroazuleno[4,5-b]furan-2(3H)-one]
IC50 (MCF7): > 100 µM

C=C1[C@@H]2[C@H]3OC(=O)[C@@H](CN[C@@H](C)c4cccc5ccccc45)[C@@H]3CCC(=C)[C@@H]2C[C@@H]1OC(C)=O [Compound 7, (3R,3aS,6aR,8S,9aR,9bS)-6,9-Dimethylene-3-((((S)-1-(naphthalen-1-yl)ethyl)amino)methyl)-2-oxododecahydroazuleno[4,5-b]furan-8-yl acetate]
IC50 (MCF7): > 100 µM

C=C1[C@@H]2[C@H]3OC(=O)[C@@H](CN[C@@H](C)c4cccc5ccccc45)[C@@H]3CCC(=C)[C@@H]2C[C@@H]1O [Compound 8, (3R,3aS,6aR,8S,9aR,9bS)-8-Hydroxy-6,9-dimethylene-3-((((S)-1-(naphthalene-1-yl)ethyl)amino)methyl)decahydroazuleno[4,5-b] furan-2(3H)-one]
IC50 (MCF7): 75.8 ± 3 µM

C=C1[C@@H]2[C@H]3OC(=O)[C@@H](CN[C@H](C)c4cccc5ccccc45)[C@@H]3CCC(=C)[C@@H]2C[C@@H]1O [Compound 10, (3R,3aS,6aR,8S,9aR,9bS)-8-Hydroxy-6,9-dimethylene-3-((((R)-1-(naphthalen-1-yl)ethyl)amino)methyl)decahydroazuleno[4,5-b] furan-2(3H)-one]
fragmentation of genomic DNA (ladder on agarose gel) (MCF7 cells [1]): substantial fragmented DNA ladder
IC50 (MCF10A; Homo sapiens, MCF-10A, read-out: IC50 in μM MCF10A): > 100 µM
cytotoxic effect on normal breast epithelial MCF10A cells (in words) (MCF10A; MTT): minimal cytotoxic effect
DNA fragmentation by Hoechst staining, tubulin morphology (MCF7 cells [2]): fragmented DNA
apoptotic pathway (caspase 9 immunoblot) (caspase 9): cleavage of caspase 9
apoptotic (sub-G1) population (MCF7 cells [3]): significantly increased the apoptotic populations

C=C1[C@@H]2[C@H]3OC(=O)[C@@H](CN[C@H](C)C4CCCCC4)[C@@H]3CCC(=C)[C@@H]2C[C@@H]1O [Compound 11, (3R,3aS,6aR,8S,9aR,9bS)-3-((((R)-1-Cyclohexylethyl)amino)methyl)-8-hydroxy-6,9-dimethylenedecahydroazuleno[4,5-b]furan-2(3H)-one]
IC50 (MCF7): > 100 µM

C=C1[C@@H]2[C@H]3OC(=O)[C@@H](CN[C@@H](C)C4CCCCC4)[C@@H]3CCC(=C)[C@@H]2C[C@@H]1O [Compound 12, (3R,3aS,6aR,8S,9aR,9bS)-3-((((S)-1-Cyclohexylethyl)amino)methyl)-8-hydroxy-6,9-dimethylenedecahydroazuleno[4,5-b]furan-2(3H)-one]
IC50 (MCF7): > 100 µM

C=C1[C@@H]2[C@H]3OC(=O)[C@@H](CN4CCOCC4)[C@@H]3CCC(=C)[C@@H]2C[C@@H]1OC(C)=O [Compound 17, (3R,3aS,6aR,8S,9aR,9bS)-6,9-Dimethylene-3-(morpholinomethyl)-2-oxododecahydroazuleno[4,5-b]furan-8-yl acetate]
IC50 (MCF7): > 100 µM

C=C1[C@@H]2[C@H]3OC(=O)[C@@H](CN4CCOCC4)[C@@H]3CCC(=C)[C@@H]2C[C@@H]1O [Compound 18, (3R,3aS,6aR,8S,9aR,9bS)-8-Hydroxy-6,9-dimethylene-3-(morpholinomethyl)decahydroazuleno[4,5-b]furan-2(3H)-one]
IC50 (MCF7): > 100 µM

C=C1[C@@H]2[C@H]3OC(=O)[C@@H](CN4CCCC4)[C@@H]3CCC(=C)[C@@H]2C[C@@H]1O [Compound 19, (3R,3aS,6aR,8S,9aR,9bS)-8-Hydroxy-6,9-dimethylene-3-(pyrrolidin-1-ylmethyl)decahydroazuleno[4,5-b]furan-2(3H)-one]
IC50 (MCF7): > 100 µM

C=C1[C@@H]2[C@H]3OC(=O)[C@@H](CN4CCCCC4)[C@@H]3CCC(=C)[C@@H]2C[C@@H]1O [Compound 20, (3R,3aS,6aR,8S,9aR,9bS)-8-Hydroxy-6,9-dimethylene-3-(piperidin-1-ylmethyl)decahydroazuleno[4,5-b]furan-2(3H)-one]
IC50 (MCF7): > 100 µM

C=C1[C@@H]2[C@H]3OC(=O)[C@@H](COC)[C@@H]3CCC(=C)[C@@H]2C[C@@H]1O [Compound 22, (3R,3aS,6aR,8S,9aR,9bS)-8-Hydroxy-3-(methoxymethyl)-6,9-dimethylenedecahydroazuleno[4,5-b]furan-2(3H)-one]
IC50 (MCF7): > 100 µM

C=C1[C@@H]2[C@H]3OC(=O)/C(=C/c4ccc(C)cc4)[C@@H]3CCC(=C)[C@@H]2C[C@@H]1OC(C)=O [Compound 23, (3aS,6aR,8S,9aR,9bS)-3-((E)-4-Methylbenzylidene)-6,9-dimethylene-2-oxododecahydroazuleno[4,5-b]furan-8-yl acetate]
IC50 (MCF7): > 100 µM

C=C1[C@@H]2[C@H]3OC(=O)/C(=C/c4cccc(C(F)(F)F)c4)[C@@H]3CCC(=C)[C@@H]2C[C@@H]1OC(C)=O [Compound 24, (3aS,6aR,8S,9aR,9bS)-6,9-Dimethylene-2-oxo-3-((E)-3-(trifluoro-methyl)benzylidene)dodecahydroazuleno[4,5-b]furan-8-yl acetate]
IC50 (MCF7): > 100 µM

C=C1[C@@H]2[C@H]3OC(=O)/C(=C/c4ccc(Cl)cc4)[C@@H]3CCC(=C)[C@@H]2C[C@@H]1OC(C)=O [Compound 25, (3aS,6aR,8S,9aR,9bS)-3-((E)-4-Chlorobenzylidene)-6,9-dimethylene-2-oxododecahydroazuleno[4,5-b]furan-8-yl acetate]
IC50 (MCF7): > 100 µM

C=C1[C@@H]2[C@H]3OC(=O)/C(=C/c4c(OC)cccc4[N+](=O)[O-])[C@@H]3CCC(=C)[C@@H]2C[C@@H]1OC(C)=O [Compound 26, (3aS,6aR,8S,9aR,9bS)-3-((E)-2-Methoxy-6-nitrobenzylidene)-6,9-dimethylene-2-oxododecahydroazuleno[4,5-b]furan-8-yl acetate]
IC50 (MCF7): > 100 µM

C=C1[C@@H]2[C@H]3OC(=O)/C(=C/c4ccc(C)c([N+](=O)[O-])c4)[C@@H]3CCC(=C)[C@@H]2C[C@@H]1OC(C)=O [Compound 27, (3aS,6aR,8S,9aR,9bS)-3-((E)-4-Methyl-3-nitrobenzylidene)-6,9-dimethylene-2-oxododecahydroazuleno[4,5-b]furan-8-yl acetate]
IC50 (MCF7): > 100 µM

C=C1[C@@H]2[C@H]3OC(=O)/C(=C/c4ccc(NC(C)=O)c(C(F)(F)F)c4)[C@@H]3CCC(=C)[C@@H]2C[C@@H]1OC(C)=O [Compound 28, (3aS,6aR,8S,9aR,9bS)-3-((E)-4-Acetamido-3-(trifluoromethyl)benzylidene)-6,9-dimethylene-2-oxododecahydroazuleno[4,5-b] furan-8-yl acetate]
IC50 (MCF7): > 100 µM

C=C1[C@@H]2[C@H]3OC(=O)/C(=C/c4ccccc4C)[C@@H]3CCC(=C)[C@@H]2C[C@@H]1OC(C)=O [Compound 29, (3aS,6aR,8S,9aR,9bS)-3-((E)-2-Methylbenzylidene)-6,9-dimethylene-2-oxododecahydroazuleno[4,5-b]furan-8-yl acetate]
IC50 (MCF7): 74 µM

C=C1[C@@H]2[C@H]3OC(=O)/C(=C/c4ccc(C(=O)OC)cc4)[C@@H]3CCC(=C)[C@@H]2C[C@@H]1OC(C)=O [Compound 30, Methyl-4-((E)-((3aS,6aR,8S,9aR,9bS)-8-acetoxy-6,9-dimethylene-2-oxodecahydroazuleno[4,5-b]furan-3(2H)-ylidene)methyl)benzoate]
IC50 (MCF7): > 100 µM

C=C1[C@@H]2[C@H]3OC(=O)/C(=C/c4ccccc4[N+](=O)[O-])[C@@H]3CCC(=C)[C@@H]2C[C@@H]1OC(C)=O [Compound 32, (3aS,6aR,8S,9aR,9bS)-6,9-Dimethylene-3-((E)-2-nitrobenzylidene)-2-oxododecahydroazuleno[4,5-b]furan-8-yl acetate]
IC50 (MCF7): 36.5 µM

C=C1[C@@H]2[C@H]3OC(=O)/C(=C/c4ccc(Cl)cc4[N+](=O)[O-])[C@@H]3CCC(=C)[C@@H]2C[C@@H]1OC(C)=O [Compound 33, (3aS,6aR,8S,9aR,9bS)-3-((E)-4-Chloro-2-nitrobenzylidene)-6,9-dimethylene-2-oxododecahydroazuleno[4,5-b]furan-8-yl acetate]
IC50 (MCF7): > 100 µM

C=C1[C@@H]2[C@H]3OC(=O)/C(=C/c4ccc(C)cc4[N+](=O)[O-])[C@@H]3CCC(=C)[C@@H]2C[C@@H]1OC(C)=O [Compound 34, (3aS,6aR,8S,9aR,9bS)-3-((E)-4-Methyl-2-nitrobenzylidene)-6,9-dimethylene-2-oxododecahydroazuleno[4,5-b]furan-8-yl acetate]
IC50 (MCF7): > 100 µM
